Results published in publication PMC7686114 (Bioorganic chemistry, 2020).
“Also recorded” adds a separate entry of the source. Like-named read-outs stand apart in the source and are kept apart here. Values belong to the compound of their own block, whether it stands above or below them.

Legend:
COX-2 = biological target: T1, COX-2 (Ovis aries, UniProt P79208); test: COX-2 colorimetric assay; format: biochemical, ovine
T1 sequence (P79208 17-603): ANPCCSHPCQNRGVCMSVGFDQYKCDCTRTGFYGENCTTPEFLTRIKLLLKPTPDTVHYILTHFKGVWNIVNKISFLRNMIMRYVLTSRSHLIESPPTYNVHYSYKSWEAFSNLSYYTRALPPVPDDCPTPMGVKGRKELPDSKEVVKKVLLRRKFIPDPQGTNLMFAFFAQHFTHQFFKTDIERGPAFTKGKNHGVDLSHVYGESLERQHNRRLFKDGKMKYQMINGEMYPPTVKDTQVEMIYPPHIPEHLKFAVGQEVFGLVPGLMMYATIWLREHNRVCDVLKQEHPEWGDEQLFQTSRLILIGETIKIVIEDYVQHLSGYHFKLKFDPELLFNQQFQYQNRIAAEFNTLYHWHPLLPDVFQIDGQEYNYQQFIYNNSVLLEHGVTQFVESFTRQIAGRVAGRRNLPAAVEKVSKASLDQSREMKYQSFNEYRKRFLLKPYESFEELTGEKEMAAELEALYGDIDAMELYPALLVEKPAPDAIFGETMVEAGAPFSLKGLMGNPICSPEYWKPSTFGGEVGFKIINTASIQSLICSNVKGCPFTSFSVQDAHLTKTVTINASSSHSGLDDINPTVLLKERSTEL
In short: (§1)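 Ovine COX-1 or COX-2 was diluted with hemin in 0.1 M Tris-HCl, pH 8. Test compound or vehicle was preincubated with enzyme for 5 min at 25°C. Colorimetric substrate was added, then arachidonic acid, and the reaction ran 5 min more at 25°C. Activity was read as substrate absorbance at 590 nm.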

human recombinant PDE5 = human recombinant PDE5 (Homo sapiens, UniProt O76074); test: PDE5 inhibition, IMAP fluorescence polarization assay; format: biochemical; details: for fold reduction in PDE5 inhibitory potency compared to compound 7: vs compound 7 (4-COOH, 4-chlorophenyl)
PDE10A = PDE10A (Homo sapiens, UniProt Q9Y233); test: PDE isoform selectivity, IMAP FP assay; format: biochemical
In short: (§2)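 Recombinant PDE enzymes were used at concentrations set empirically to give EC80 activity, in 10 mM Tris-HCl pH 7.4, 10 mM MgCl2, 0.1 mg/mL BSA. Test compound was preincubated with enzyme for 60 min at 30°C. TAMRA-cGMP (ex530/em590) or FAM-cAMP (ex485/em530), 50 nmol/L final, was then added for 30 min at 30°C. IMAP binding reagent followed for 10 min at 30°C, and fluorescence polarization was read.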

PDE4B2 = PDE4B2 (Homo sapiens, UniProt Q07343); test: PDE isoform selectivity, IMAP FP assay; format: biochemical; details: read-out: % inhibition at 50 μM, PDE4B2 (cAMP)
In short: as §2

PDE7A = PDE7A (Homo sapiens, UniProt Q13946); test: PDE isoform selectivity, IMAP FP assay; format: biochemical; details: read-out: % inhibition at 50 μM, PDE7A (cAMP)
In short: as §2

PDE9A = PDE9A (Homo sapiens, UniProt O76083); test: PDE isoform selectivity, IMAP FP assay; format: biochemical; details: read-out: % inhibition at 50 μM, PDE9A (cGMP)
In short: as §2

PDE6C = PDE6C (Homo sapiens, UniProt P51160); test: PDE isoform selectivity, IMAP FP assay; format: biochemical; details: read-out: % inhibition at 50 μM, PDE6C (cGMP)
In short: as §2

[1] = system: intracellular cGMP levels in HEK293 cells; test: Luciferase cGMP biosensor assay; format: cell-based, human
In short: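 HEK293 cells stably expressing a GloSensor cGMP-40F construct (human PDE5A GAF-A fused to firefly luciferase) were G418-selected. Cells were seeded at 6×10⁴/well and attached overnight in DMEM + 10% FBS at 37°C, 5% CO2. They were preincubated at room temperature in CO2-independent medium with 10% FBS and 5 mmol/L luciferin. 50 μM sodium nitroprusside was added together with test compound, and luminescence was read every minute for 1 h.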

[2] = system: all other PDE isozymes, including PDE6 and PDE11; test: PDE isozyme selectivity panel; format: biochemical, human; details: concentrations up to 50 μM
PDE3A = PDE3A (Homo sapiens, UniProt Q14432); test: PDE isoform selectivity, IMAP FP assay; format: biochemical
In short: as §2

PDE2A = PDE2A (Homo sapiens, UniProt O00408); test: PDE isoform selectivity, IMAP FP assay; format: biochemical
PDE11A = PDE11A (Homo sapiens, UniProt Q9HCR9); test: PDE isoform selectivity, IMAP FP assay; format: biochemical
In short: as §2

PDE3B = PDE3B (Homo sapiens, UniProt Q13370); test: PDE isoform selectivity, IMAP FP assay; format: biochemical
In short: as §2

PDE1A = PDE1A (Homo sapiens, UniProt P54750); test: PDE isoform selectivity, IMAP FP assay; format: biochemical
In short: as §2

PDE8A = PDE8A (Homo sapiens, UniProt O60658); test: PDE isoform selectivity, IMAP FP assay; format: biochemical; details: read-out: % inhibition at 50 μM, PDE8A (cAMP)
In short: as §2

COX-1 = biological target: T2, COX-1 (Ovis aries, UniProt P05979); test: COX-1 colorimetric assay; format: biochemical, ovine; details: screening concentration 100 μM
T2 sequence (P05979 25-600): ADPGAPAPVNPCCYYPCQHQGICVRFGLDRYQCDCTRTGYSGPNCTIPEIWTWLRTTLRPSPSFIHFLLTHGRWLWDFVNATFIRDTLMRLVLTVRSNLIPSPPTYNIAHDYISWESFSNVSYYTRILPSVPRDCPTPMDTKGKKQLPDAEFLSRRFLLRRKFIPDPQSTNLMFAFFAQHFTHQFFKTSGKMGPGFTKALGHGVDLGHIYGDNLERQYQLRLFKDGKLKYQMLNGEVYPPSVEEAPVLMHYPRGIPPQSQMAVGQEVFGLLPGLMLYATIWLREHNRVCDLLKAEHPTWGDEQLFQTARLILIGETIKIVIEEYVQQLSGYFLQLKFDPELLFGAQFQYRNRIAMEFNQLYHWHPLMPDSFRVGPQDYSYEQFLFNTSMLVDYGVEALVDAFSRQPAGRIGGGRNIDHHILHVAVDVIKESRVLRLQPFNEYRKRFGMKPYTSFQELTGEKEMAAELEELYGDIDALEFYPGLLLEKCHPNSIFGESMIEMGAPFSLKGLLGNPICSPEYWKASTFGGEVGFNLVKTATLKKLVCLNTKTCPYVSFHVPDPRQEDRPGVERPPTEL
In short: as §1

[3] = read-out: PDE5 % inh at 50 (μM)

Chain of PDE1A (P54750 whole entry, canonical isoform): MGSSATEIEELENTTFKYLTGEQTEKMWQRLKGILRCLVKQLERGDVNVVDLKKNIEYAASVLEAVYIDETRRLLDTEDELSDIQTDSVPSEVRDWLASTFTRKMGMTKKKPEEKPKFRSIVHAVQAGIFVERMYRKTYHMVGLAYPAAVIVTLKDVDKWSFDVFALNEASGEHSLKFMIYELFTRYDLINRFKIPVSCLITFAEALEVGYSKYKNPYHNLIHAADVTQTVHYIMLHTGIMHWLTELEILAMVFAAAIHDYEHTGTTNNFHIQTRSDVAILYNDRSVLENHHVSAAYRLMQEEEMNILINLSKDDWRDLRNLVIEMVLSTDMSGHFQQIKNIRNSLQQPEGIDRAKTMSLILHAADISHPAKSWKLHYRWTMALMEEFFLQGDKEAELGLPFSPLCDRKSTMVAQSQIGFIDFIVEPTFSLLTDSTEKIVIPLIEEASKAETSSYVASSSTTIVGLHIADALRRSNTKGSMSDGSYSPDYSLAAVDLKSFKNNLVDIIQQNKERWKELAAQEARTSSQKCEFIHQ
Chain of PDE11A (Q9HCR9 whole entry, canonical isoform): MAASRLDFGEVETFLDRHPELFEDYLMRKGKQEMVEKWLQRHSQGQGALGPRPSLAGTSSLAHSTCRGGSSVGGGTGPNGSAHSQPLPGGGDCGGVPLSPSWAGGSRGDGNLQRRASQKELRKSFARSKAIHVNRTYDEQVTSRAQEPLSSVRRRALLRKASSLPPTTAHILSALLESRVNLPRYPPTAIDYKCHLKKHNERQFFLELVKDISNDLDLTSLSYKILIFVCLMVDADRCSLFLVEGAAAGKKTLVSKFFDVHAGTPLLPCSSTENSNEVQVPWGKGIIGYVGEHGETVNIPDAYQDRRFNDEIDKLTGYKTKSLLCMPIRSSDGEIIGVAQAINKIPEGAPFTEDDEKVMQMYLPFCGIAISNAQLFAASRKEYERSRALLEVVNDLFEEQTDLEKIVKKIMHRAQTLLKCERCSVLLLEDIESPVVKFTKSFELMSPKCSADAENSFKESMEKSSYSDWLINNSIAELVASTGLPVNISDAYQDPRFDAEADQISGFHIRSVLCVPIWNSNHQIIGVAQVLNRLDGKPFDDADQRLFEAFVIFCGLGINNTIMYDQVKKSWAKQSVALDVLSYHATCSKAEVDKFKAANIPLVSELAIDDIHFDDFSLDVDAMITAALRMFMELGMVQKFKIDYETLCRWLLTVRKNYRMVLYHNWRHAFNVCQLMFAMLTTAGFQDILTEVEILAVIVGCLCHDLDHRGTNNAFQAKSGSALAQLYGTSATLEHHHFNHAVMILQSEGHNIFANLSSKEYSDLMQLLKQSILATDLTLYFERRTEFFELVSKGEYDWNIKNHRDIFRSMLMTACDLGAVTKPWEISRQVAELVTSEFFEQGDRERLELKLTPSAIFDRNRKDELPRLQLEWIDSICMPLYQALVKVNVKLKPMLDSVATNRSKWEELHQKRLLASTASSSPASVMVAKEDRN
Chain of PDE2A (O00408 whole entry, canonical isoform): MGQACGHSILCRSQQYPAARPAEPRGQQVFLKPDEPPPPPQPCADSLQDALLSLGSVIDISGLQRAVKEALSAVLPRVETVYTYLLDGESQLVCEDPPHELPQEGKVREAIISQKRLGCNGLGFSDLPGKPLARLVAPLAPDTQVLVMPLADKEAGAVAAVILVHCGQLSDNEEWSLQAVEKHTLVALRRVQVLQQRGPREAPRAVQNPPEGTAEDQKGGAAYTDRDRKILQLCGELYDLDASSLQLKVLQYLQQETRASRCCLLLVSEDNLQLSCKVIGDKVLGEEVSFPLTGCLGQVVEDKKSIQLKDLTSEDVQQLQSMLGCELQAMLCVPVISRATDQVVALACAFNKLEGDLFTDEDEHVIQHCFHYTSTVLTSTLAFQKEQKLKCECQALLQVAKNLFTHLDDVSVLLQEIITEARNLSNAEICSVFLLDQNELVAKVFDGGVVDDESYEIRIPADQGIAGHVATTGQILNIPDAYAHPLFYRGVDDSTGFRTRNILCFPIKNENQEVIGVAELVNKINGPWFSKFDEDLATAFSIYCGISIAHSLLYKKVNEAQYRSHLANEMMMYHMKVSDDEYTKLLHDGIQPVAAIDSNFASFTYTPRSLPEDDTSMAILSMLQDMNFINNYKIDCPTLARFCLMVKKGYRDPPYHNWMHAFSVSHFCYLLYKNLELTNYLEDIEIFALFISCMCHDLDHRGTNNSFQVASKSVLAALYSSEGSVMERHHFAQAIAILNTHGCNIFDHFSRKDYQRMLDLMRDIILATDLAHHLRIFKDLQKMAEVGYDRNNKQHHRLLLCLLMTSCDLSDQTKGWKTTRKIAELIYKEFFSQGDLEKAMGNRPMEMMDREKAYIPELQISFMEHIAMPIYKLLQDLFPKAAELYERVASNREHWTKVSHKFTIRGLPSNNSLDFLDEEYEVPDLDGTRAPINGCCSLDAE
Chain of PDE10A (Q9Y233 whole entry, canonical isoform): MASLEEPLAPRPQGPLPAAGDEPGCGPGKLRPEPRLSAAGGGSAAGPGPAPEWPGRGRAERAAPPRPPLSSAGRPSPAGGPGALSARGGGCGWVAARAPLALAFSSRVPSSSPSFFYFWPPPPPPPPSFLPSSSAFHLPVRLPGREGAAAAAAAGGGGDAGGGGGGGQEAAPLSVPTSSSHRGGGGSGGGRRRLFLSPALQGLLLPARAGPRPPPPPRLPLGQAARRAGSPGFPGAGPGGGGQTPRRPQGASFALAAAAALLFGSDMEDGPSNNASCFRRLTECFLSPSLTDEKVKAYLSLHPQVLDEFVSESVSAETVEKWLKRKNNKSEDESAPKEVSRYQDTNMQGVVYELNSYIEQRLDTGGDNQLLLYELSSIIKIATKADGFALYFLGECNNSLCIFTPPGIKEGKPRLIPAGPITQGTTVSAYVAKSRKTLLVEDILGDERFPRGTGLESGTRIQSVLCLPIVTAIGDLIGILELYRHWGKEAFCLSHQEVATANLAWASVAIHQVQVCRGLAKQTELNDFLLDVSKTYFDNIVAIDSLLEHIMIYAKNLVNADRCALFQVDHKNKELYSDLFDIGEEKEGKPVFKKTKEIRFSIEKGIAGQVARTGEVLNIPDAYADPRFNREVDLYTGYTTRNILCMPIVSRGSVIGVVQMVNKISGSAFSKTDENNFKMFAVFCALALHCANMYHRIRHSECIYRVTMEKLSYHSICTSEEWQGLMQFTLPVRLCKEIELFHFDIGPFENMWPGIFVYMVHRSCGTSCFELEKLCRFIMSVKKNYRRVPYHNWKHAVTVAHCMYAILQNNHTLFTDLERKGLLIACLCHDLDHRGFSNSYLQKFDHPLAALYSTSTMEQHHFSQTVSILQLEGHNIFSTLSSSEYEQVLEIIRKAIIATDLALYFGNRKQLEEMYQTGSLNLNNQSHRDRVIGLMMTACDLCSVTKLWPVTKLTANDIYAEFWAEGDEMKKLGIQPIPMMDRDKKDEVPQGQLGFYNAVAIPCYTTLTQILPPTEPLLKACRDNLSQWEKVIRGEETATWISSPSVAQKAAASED
Chain of PDE3A (Q14432 whole entry, canonical isoform): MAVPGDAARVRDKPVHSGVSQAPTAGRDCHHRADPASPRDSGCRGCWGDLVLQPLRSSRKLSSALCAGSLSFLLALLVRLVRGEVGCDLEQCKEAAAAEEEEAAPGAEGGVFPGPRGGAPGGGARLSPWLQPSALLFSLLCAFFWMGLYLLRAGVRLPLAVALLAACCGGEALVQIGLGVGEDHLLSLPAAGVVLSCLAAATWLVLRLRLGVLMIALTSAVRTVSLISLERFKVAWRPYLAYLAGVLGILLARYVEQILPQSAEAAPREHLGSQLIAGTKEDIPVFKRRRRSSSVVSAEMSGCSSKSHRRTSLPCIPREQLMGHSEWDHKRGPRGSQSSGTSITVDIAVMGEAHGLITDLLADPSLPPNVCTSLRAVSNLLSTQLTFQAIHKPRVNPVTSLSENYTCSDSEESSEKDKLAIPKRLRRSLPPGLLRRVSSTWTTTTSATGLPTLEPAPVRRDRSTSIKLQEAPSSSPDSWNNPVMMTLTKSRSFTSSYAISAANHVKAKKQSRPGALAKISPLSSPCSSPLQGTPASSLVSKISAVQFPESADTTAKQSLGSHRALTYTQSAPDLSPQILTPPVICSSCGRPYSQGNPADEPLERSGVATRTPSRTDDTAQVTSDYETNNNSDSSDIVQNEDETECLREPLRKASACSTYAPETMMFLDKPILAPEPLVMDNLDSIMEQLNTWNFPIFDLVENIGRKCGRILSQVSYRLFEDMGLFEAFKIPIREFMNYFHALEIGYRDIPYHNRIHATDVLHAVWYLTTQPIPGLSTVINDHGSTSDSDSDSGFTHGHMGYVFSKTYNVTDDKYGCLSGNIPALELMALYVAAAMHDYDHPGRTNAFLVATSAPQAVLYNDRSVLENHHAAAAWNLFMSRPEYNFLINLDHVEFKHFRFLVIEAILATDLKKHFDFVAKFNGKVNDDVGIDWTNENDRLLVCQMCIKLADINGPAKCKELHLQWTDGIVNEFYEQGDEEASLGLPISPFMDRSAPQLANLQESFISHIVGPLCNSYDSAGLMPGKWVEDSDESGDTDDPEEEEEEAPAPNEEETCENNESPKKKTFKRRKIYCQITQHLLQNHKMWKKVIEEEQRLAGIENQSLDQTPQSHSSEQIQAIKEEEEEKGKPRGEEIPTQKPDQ
Chain of PDE7A (Q13946 whole entry, canonical isoform): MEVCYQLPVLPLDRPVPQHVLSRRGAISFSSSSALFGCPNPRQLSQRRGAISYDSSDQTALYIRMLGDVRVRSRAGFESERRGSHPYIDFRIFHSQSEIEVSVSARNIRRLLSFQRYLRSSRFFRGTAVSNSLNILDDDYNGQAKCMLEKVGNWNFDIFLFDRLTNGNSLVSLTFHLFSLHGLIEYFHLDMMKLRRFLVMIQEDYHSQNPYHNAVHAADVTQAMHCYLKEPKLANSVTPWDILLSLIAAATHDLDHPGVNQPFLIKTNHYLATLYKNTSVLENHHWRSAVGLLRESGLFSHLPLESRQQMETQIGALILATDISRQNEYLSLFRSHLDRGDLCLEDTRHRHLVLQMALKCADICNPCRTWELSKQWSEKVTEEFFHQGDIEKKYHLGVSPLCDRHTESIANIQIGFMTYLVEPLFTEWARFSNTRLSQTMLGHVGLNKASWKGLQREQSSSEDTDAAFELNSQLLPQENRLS

IC50 (COX-2): 80 µM
IC50 (human recombinant PDE5): 9.3 µM
inhibition at 50 µM (human recombinant PDE5; [3]): 80%
Structure (SMILES): CC(C)(C)C1=NN(c2ccc(S(=O)(=O)O)cc2)C(c2ccc(F)cc2)C1 (centres unmarked) [Compound 31, 4-(3-tert-Butyl-5-(4-fluorophenyl)-4,5-dihydro-1H-pyrazol-1-yl) benzenesulfonic acid]

inhibition at 50 µM (PDE10A; read-out: % inhibition at 50 μM, PDE10A (cAMP)): 3.6%
inhibition at 50 µM (PDE10A; read-out: % inhibition at 50 μM, PDE10A (cGMP)): 4.5%
inhibition at 50 µM (PDE4B2): 1.6%
inhibition at 50 µM (PDE7A): 9.1%
inhibition at 50 µM (PDE9A): 10.7%
inhibition at 50 µM (PDE6C): 16.2%
inhibition at 50 µM (PDE3A; read-out: % inhibition at 50 μM, PDE3A (cAMP)): 12.4%
inhibition at 50 µM (PDE3A; read-out: % inhibition at 50 μM, PDE3A (cGMP)): 36.2%
inhibition at 50 µM (PDE2A; read-out: % inhibition at 50 μM, PDE2A (cAMP)): 5.6%
inhibition at 50 µM (PDE2A; read-out: % inhibition at 50 μM, PDE2A (cGMP)): 19.9%
inhibition at 50 µM (PDE11A; read-out: % inhibition at 50 μM, PDE11A (cAMP)): 0.9%
inhibition at 50 µM (PDE11A; read-out: % inhibition at 50 μM, PDE11A (cGMP)): 5.9%
inhibition at 50 µM (PDE3B; read-out: % inhibition at 50 μM, PDE3B (cAMP)): 6.7%
inhibition at 50 µM (PDE3B; read-out: % inhibition at 50 μM, PDE3B (cGMP)): 15.7%
IC50 (human recombinant PDE5): 2.7 µM
inhibition at 50 µM (human recombinant PDE5; read-out: % inhibition at 50 μM, PDE5A (cGMP)): 97%
inhibition at 50 µM (human recombinant PDE5; [3]): 97%
inhibition at 50 µM (PDE1A; read-out: % inhibition at 50 μM, PDE1A (cAMP)): 2.6%
inhibition at 50 µM (PDE1A; read-out: % inhibition at 50 μM, PDE1A (cGMP)): 22%
inhibition at 50 µM (PDE8A): 4%
Structure (SMILES): CC(C)(C)C1=NN(c2ccc(C(=O)O)cc2)C(c2ccc(Cl)cc2Cl)C1 (centres unmarked) [Compound 11, 4-(3-(tert-Butyl)-5-(2,4-dichlorophenyl)-4,5-dihydro-1H-pyrazol-1-yl) benzoic acid]
relative potency/efficacy in increasing intracellular cGMP levels ([1]; comparison among tadalafil, celecoxib, 11 and 19): substantially higher efficacy; also recorded: higher cellular potency
intracellular cGMP levels (luminescence), concentration dependence ([1]; pretreated with sodium nitroprusside): concentration-dependent increase
effect on activity of all other PDE isozymes [2]: without significantly affecting the activity

COX1 inhibition at 100 μM (COX-1): no COX inhibition
COX2 inhibition at 100 μM (COX-2; screening concentration 100 μM): no COX inhibition
fold improvement in PDE5 inhibitory activity compared to celecoxib (human recombinant PDE5; ratio of IC50 vs celecoxib): 4 fold
inhibition at 50 µM (human recombinant PDE5; [3]): 93%
Structure (SMILES): Cc1ccc(C2CC(C(C)(C)C)=NN2c2ccc(C(=O)O)cc2)cc1 (centres unmarked) [Compound 22, 4-(3-tert-Butyl-5-p-tolyl-4,5-dihydro-1H-pyrazol-1-yl)benzoic acid]

IC50 (COX-2): 34 µM
IC50 (human recombinant PDE5): 48.7 µM
inhibition at 50 µM (human recombinant PDE5; [3]): 57.5%
fold reduction in PDE5 inhibitory potency compared to compound 7 (human recombinant PDE5): about 15 fold
Structure (SMILES): CC(C)(C)C1=NN(c2ccc(S(N)(=O)=O)cc2)C(c2ccc(Cl)cc2)C1 (centres unmarked) [Compound 33, 4-(3-tert-Butyl-5-(4-chlorophenyl)-4,5-dihydro-1H-pyrazol-1-yl)benzenesulfonamide]

IC50 (COX-2): 85 µM
IC50 (human recombinant PDE5): 8.7 µM
inhibition at 50 µM (human recombinant PDE5; [3]): 85%
fold reduction in PDE5 inhibitory potency compared to compound 7 (human recombinant PDE5): about 2 fold
Structure (SMILES): CC(C)(C)C1=NN(c2ccc(S(=O)(=O)O)cc2)C(c2ccc(Cl)cc2)C1 (centres unmarked) [Compound 32, 4-(3-tert-Butyl-5-(4-chlorophenyl)-4,5-dihydro-1H-pyrazol-1-yl)benzenesulfonic acid]
